# ChEMBL document CHEMBL3352355, “Synthesis of novel polysubstituted (2SR,4RS)-2-heteroaryltetrahydro-1,4-epoxy-1-benzazepines and cis-2-heteroaryl-4-hydroxytetrahydro-1H-1-benzazepines as antiparasitic agents” (Eur J Med Chem, 2014)
# Legend:
# [1] = Selectivity index, ratio of CC50 for human THP1 cells to IC50 for promastigote stage of Leishmania infantum; format: functional, THP-1
# Method in brief: (§1)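 Selectivity index was calculated as CC50 in Vero (T. cruzi) or THP-1 (L. infantum) cells divided by parasite IC50. Both values came from 72 h mammalian-cell MTT assays and the parasite assays; SI ≥ 3 was defined as parasite-selective.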
# Trypanosoma cruzi [2] = assay: Antiparasitic activity against amastigote stage of Trypanosoma cruzi infected in Vero cells assessed as parasite growth inhibition after 24 hrs by hemocytometery; format: functional, organism-based; details: Trypanosoma cruzi, Vero, 24 h; read-out: IC50
# Method in brief: (§2)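 Host cells were Vero for T. cruzi (infected with tissue-derived trypomastigotes) and THP-1 (PMA-transformed, 10 ng/mL) for L. (L.) infantum (infected with late-phase promastigotes), at 1:10 cell:parasite for 24 h. Serial dilutions were given as two doses, the second on day 3 with a medium change. Read-out was % infected cells on methanol-fixed, Giemsa-stained slides (300 cells). IC50 came from sigmoidal regression; experiments in duplicate, concentrations in triplicate.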
# [3] = Selectivity index, ratio of CC50 for human THP1 cells to IC50 for amastigote stage of Leishmania infantum; format: functional, THP-1; method in brief: as §1
# Leishmania infantum [4] = assay: Antiparasitic activity against amastigote stage of Leishmania infantum infected in THP1 cells assessed as parasite growth inhibition after 24 hrs by hemocytometery; format: functional, organism-based, THP-1; details: Leishmania infantum, THP-1, 24 h; read-out: IC50; method in brief: as §2
# [5] = Cytotoxicity against African green monkey Vero cells; format: cell-based; details: chlorocebus sabaeus
# Method in brief: (§3)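 Vero monolayers or THP-1 cells (made adherent with 10 ng/mL PMA), in RPMI 1640 with 10% hiFCS, were exposed to compound (0.3–300 µg/mL) for 72 h at 37 °C, 5% CO2. Viability was measured by MTT, with formazan dissolved in DMSO and read at 580 nm. % cytotoxicity was calculated against untreated cells; CC50 came from sigmoidal regression, given as mean ± SD.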
# [6] = Cytotoxicity against human THP1 cells; format: cell-based; details: THP-1 cells; method in brief: as §3
# [7] = Selectivity index, ratio of CC50 for African green monkey Vero cells to IC50 for epimastigote stage of Trypanosoma cruzi; format: functional; method in brief: as §1
# Leishmania infantum [8] = assay: Antiparasitic activity against promastigote stage of Leishmania infantum assessed as parasite growth inhibition after 72 hrs by hemocytometery
# Trypanosoma cruzi [9] = assay: Antiparasitic activity against epimastigote stage of Trypanosoma cruzi infected in Vero cells assessed as parasite growth inhibition […] by hemocytometery; format: functional, organism-based
# Method in brief: (§4)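 Exponential-phase T. cruzi Sylvio X10 epimastigotes (LIT medium with hiFCS) or L. (L.) infantum MHOM/BR/74/PP75 promastigotes (RPMI 1640, hemin, HEPES, 10% hiFCS) were exposed to threefold serial dilutions (0.3–300 µg/mL) for 72 h at 28 °C. Viable parasites were counted by hemocytometer with 0.25% eosin yellow. IC50 came from sigmoidal regression, given as mean ± SD.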
# [10] = Selectivity index, ratio of CC50 for African green monkey Vero cells to IC50 for amastigote stage of Trypanosoma cruzi; format: functional; method in brief: as §1
# Leishmania infantum [11] = assay: Antiparasitic activity against promastigote stage of Leishmania infantum infected in THP1 cells assessed as parasite growth inhibition […] by hemocytometery; format: functional, organism-based; details: THP-1; method in brief: as §4
IC50 (Trypanosoma cruzi [2]) [µM],IC50 (Trypanosoma cruzi [9]) [µM],Compound,Selectivity Index [1],Selectivity Index [3],IC50 (Leishmania infantum [4]) [µM],CC50 [5] [µM],CC50 [6] [µM],Selectivity Index [7],IC50 (Leishmania infantum [8]) [µM],Selectivity Index [10],IC50 (Leishmania infantum [11]) [µM]
> 408,219,O[C@@H]1Cc2ccccc2N[C@H](c2cccs2)C1 (relative stereo),5.3,5.6,138,986,773,4.5,146,,
23.9,14.7,Clc1ccc2c(c1)C[C@@H]1C[C@@H](c3ccc(Br)s3)N2O1 (racemic),>117.9,>25.9,65.2,1660,> 1690,113.4,14.3,69.8,
330,102,Cc1ccsc1[C@@H]1C[C@H]2Cc3cc(F)ccc3N1O2 (racemic),2.9,1.1,204,601,221,5.9,75.9,1.8,
,,C[C@@H]1[C@H](O)[C@@H](C)/C=C/C=C/C=C/C=C/C=C/C=C/C=C/[C@H](O[C@@H]2O[C@H](C)[C@@H](O)[C@H](N)[C@@H]2O)C[C@@H]2O[C@](O)(C[C@@H](O)C[C@@H](O)[C@H](O)CC[C@@H](O)C[C@@H](O)CC(=O)O[C@H]1C)C[C@H](O)[C@H]2C(=O)O [AMPHOTERICIN B],927.5,456.6,0.01,,29.7,,0.03,,
> 120,45.9,Cc1ccsc1[C@@H]1C[C@H](O)Cc2cc(F)ccc2N1 (relative stereo),28.9,,> 120,243,1810,5.3,,,62.5
123,164,Cc1ccc([C@@H]2C[C@H](O)Cc3cc(F)ccc3N2)s1 (relative stereo),18.5,,> 120,801,312,4.9,,6.53,16.9
> 415,92.9,Cc1ccc([C@@H]2C[C@H]3Cc4ccccc4N2O3)o1 (racemic),14.5,1,398,533,394,5.7,27.3,,
> 411,198,c1csc([C@@H]2C[C@H]3Cc4ccccc4N2O3)c1 (relative stereo),45.7,1.8,406,2310,727,11.6,15.9,,
> 405,177,O[C@@H]1Cc2cc(F)ccc2N[C@H](c2ccoc2)C1,1.9,,> 405,1040,689,5.9,,,365
323,61.8,Cc1ccc([C@@H]2C[C@H](O)Cc3cc(Cl)ccc3N2)o1 (relative stereo),>9.9,,> 361,300,> 1080,4.9,,0.93,110
> 106,606,O[C@@H]1Cc2cc(OC(F)(F)F)ccc2N[C@H](c2ccco2)C1 (relative stereo),2.9,,> 106,166,134,0.3,,,45.9
> 102,42.7,Cc1ccc([C@@H]2C[C@H](O)Cc3cc(OC(F)(F)F)ccc3N2)o1 (relative stereo),9.7,,> 102,82.1,124,1.9,,,12.8
